Results from ChEMBL document CHEMBL5055634 (J Med Chem, 2021).
Calls of active or inactive are those of the source. No cut-off for these calls is given here.

Tests used:
[1] = system: Pseudomonas aeruginosa PAO1; assay: Binding affinity to Pseudomonas aeruginosa PA01 cell wall at 10 uM incubated for 1 hr in dark
In short: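 Indirect cell-binding assay. Pelleted overnight PAO1 cells were resuspended and diluted 10-fold in PBS, then given compound at 10 μM for 1 h at 37 °C in the dark. After centrifugation, the supernatant visible spectrum (380–700 nm) was compared with the spectrum of each compound alone; a drop in absorbance indicates binding.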

Pseudomonas aeruginosa [2] = assay: Antimicrobial activity against Pseudomonas aeruginosa PA01 assessed as inhibition of microbial growth measured after 24 hrs by broth dilution method; assay type: functional; settings: PAO1
In short: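 Broth dilution MIC against P. aeruginosa PAO1. Overnight LB cultures (37 °C, 200 rpm) diluted 100-fold to 10^7 CFU/mL. Two-fold dilution series from 200 to 0.1 μg/mL, 24 h at 37 °C. MIC taken as the lowest concentration with no detectable turbidity. Run at least three times.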

[3] = Induction of NO production aqueous solution assessed as nitrite level at 80 uM measured after 1 hr of white light irradiation by griess reagent based assay; assay type: functional
In short: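 Griess assay. Aqueous compound at 160 μM was mixed 1:1 with Griess reagent, giving 80 μM, in a quartz cuvette. The mix was irradiated with a 300 W tungsten lamp at 40 cm for 15 min, 1 h or 2 h. Absorbance was read at 540 nm and nitrite quantified against a NaNO2 standard curve (5–50 μM).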

DU-145 [4] = assay: Antitumor activity against human DU-145 cells assessed as cell growth inhibition at 0.1 to 75 uM incubated for 72 hrs by MTT assay; assay type: functional, cell-based; settings: dose 0.1-75 µM
In short: (§1)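 MTT viability assay. Cells were plated at line-specific densities and left to attach 24 h, then exposed 72 h at 37 °C to 0.1–75 μM, eight replicates per concentration, with 0.2% DMSO controls. MTT was added for 3 h at 37 °C, formazan dissolved in DMSO and read at 570 nm. IC50 came from nonlinear regression; mean ± ES of 4/5 independent experiments.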

HCT-116 = assay: Antitumour activity against human HCT-116 cells assessed as cell growth inhibition at 0.1 to 75 uM incubated for 72 hrs by MTT assay; assay type: functional, cell-based; settings: dose 0.1-75 µM; in short: as §1
PC-3 [5] = assay: Antitumor activity against human PC-3 cells assessed as cell growth inhibition at 0.1 to 75 uM incubated for 72 hrs by MTT assay; assay type: functional, cell-based; settings: dose 0.1-75 µM; in short: as §1
MDA-MB-231 = assay: Antitumour activity against human MDA-MB-231 cells assessed as cell growth inhibition at 0.1 to 75 uM incubated for 72 hrs by MTT assay; assay type: functional, cell-based; settings: dose 0.1-75 µM; in short: as §1
PC-3 [6] = assay: […] against human PC-3 cells assessed as reduction in cell viability by measuring difference in IC50 pretreated for 24 hrs followed by white light irradiation for 1 hr further incubated for 48 hrs in drug free medium by MTT assay; assay type: functional, cell-based
In short: (§2)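 Prostate cells were treated for 24 h, irradiated 1 h with white or blue light (dark-kept comparison), then incubated 48 h in drug-free medium.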

DU-145 [7] = assay: […] against human DU-145 cells assessed as reduction in cell viability by measuring difference in IC50 pretreated for 24 hrs followed by white light irradiation for 1 hr further incubated for 48 hrs in drug free medium by MTT assay; assay type: functional, cell-based; in short: as §2
PC-3 [8] = assay: Antitumor activity against human PC-3 cells assessed as cell growth inhibition incubated for 72 hrs by MTT assay; assay type: functional, cell-based; settings: PC-3, 72 h; in short: as §1
DU-145 [9] = assay: […] against human DU-145 cells assessed as reduction in cell viability by measuring difference in IC50 pretreated for 24 hrs followed by blue light irradiation for 1 hr further incubated for 48 hrs in drug free medium by MTT assay; assay type: functional, cell-based; in short: as §2
PC-3 [10] = assay: […] against human PC-3 cells assessed as reduction in cell viability by measuring difference in IC50 pretreated for 24 hrs followed by blue light irradiation for 1 hr further incubated for 48 hrs in drug free medium by MTT assay; assay type: functional, cell-based; in short: as §2
Pseudomonas aeruginosa [11] = assay: Photodynamic antimicrobial activity against Pseudomonas aeruginosa PA01 assessed as bacterial eradication at 10 uM incubated for 10 min in dark followed by irradiation with 20J/cm2 light by viability count technique; assay type: functional, organism-based; settings: PAO1
In short: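 Photoinactivation assay. Overnight cultures were diluted in 10 mM phosphate buffer, pH 7.4, to ~10^6 CFU/mL. Compound was added at 10 μM and held 10 min in the dark, then irradiated at 410 ± 10 nm (20 J/cm2); dark controls were not irradiated. Survivors were counted on LB agar after overnight 37 °C incubation and reported as CFU/mL; at least three independent experiments.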

For CCn1cc(C(=O)O)c(=O)c2cc(F)c(N3CCN(c4ccc([N+](=O)[O-])c(C(F)(F)F)c4)CC3)cc21, the Activity [1] was “Active”, the MIC (Pseudomonas aeruginosa [2]) was 25 µg/mL and the Activity [3] was 3.1 µM.

In the case of O=C(O)c1cn(C2CC2)c2cc(N3CCN(CCNc4ccc([N+](=O)[O-])c(C(F)(F)F)c4)CC3)c(F)cc2c1=O, the Activity (DU-145 [4]) is reported as “Active”, the Activity (HCT-116) is reported as “Active” and the Activity (PC-3 [5]) is reported as “Active”. For the same molecule, the Activity (MDA-MB-231) was “Active”, the Activity [1] was “Active” and the MIC (Pseudomonas aeruginosa [2]) was 25 µg/mL. It also gave an Activity [3] of 0.5 µM.

For CCn1cc(C(=O)OC)c(=O)c2cc(F)c(N3CCN(c4ccc([N+](=O)[O-])c(C(F)(F)F)c4)CC3)cc21, the Activity [1] was “Active” and the MIC (Pseudomonas aeruginosa [2]) was 25 µg/mL.

In the case of CCn1cc(C(=O)O)c(=O)c2cc(F)c(N3CCN(CCCNc4ccc([N+](=O)[O-])c(C(F)(F)F)c4)CC3)cc21, the Activity [1] is reported as “Active”, the MIC (Pseudomonas aeruginosa [2]) is reported as 25 µg/mL and the Activity [3] is reported as 1.8 µM.

With CCn1cc(C(=O)OC)c(=O)c2cc(F)c(N3CCN(CCNc4ccc([N+](=O)[O-])c(C(F)(F)F)c4)CC3)cc21 the Activity [1] was “Active” and the MIC (Pseudomonas aeruginosa [2]) was 25 µg/mL.

For COC(=O)c1cn(C2CC2)c2cc(N3CCN(CCCNc4ccc([N+](=O)[O-])c(C(F)(F)F)c4)CC3)c(F)cc2c1=O, the Activity (DU-145 [4]) was “Active”, the Activity (HCT-116) was “Active” and the Activity (PC-3 [5]) was “Active”. The Activity (MDA-MB-231) was “Active”, the Activity [1] was “Active” and the MIC (Pseudomonas aeruginosa [2]) was 25 µg/mL.

With COC(=O)c1cn(C2CC2)c2cc(N3CCN(CCNc4ccc([N+](=O)[O-])c(C(F)(F)F)c4)CC3)c(F)cc2c1=O the Activity (DU-145 [4]) was “Active”, the Activity (HCT-116) was “Active” and the Activity (PC-3 [5]) was “Active”. The Activity (MDA-MB-231) was “Active”, the Activity [1] was “Active” and the MIC (Pseudomonas aeruginosa [2]) was 25 µg/mL.

For COC(=O)c1cn(C2CC2)c2cc(N3CCN(c4ccc([N+](=O)[O-])c(C(F)(F)F)c4)CC3)c(F)cc2c1=O, the Activity (DU-145 [4]) was “Active”, the Activity (HCT-116) was “Active” and the Activity (PC-3 [5]) was “Active”. The Activity (MDA-MB-231) was “Active”, the Activity [1] was “Active” and the MIC (Pseudomonas aeruginosa [2]) was 25 µg/mL.

With O=C(O)c1cn(C2CC2)c2cc(N3CCN(CCCNc4ccc([N+](=O)[O-])c(C(F)(F)F)c4)CC3)c(F)cc2c1=O the Activity (DU-145 [4]) was “Active”, the Activity (HCT-116) was “Active” and the Activity (PC-3 [6]) was “inactive”. For the same molecule, the Activity (PC-3 [5]) was “Active”, the Activity (DU-145 [7]) was “inactive” and the Activity (MDA-MB-231) was “Active”. The IC50 (PC-3 [8]) was less than 3000 nM, the Activity (DU-145 [9]) was “inactive” and the Activity [1] was “Active”. For the same molecule, the Activity (PC-3 [10]) was “inactive”, the MIC (Pseudomonas aeruginosa [2]) was 25 µg/mL and the Activity [3] was 6.2 µM.

In the case of O=C(O)c1cn(C2CC2)c2cc(N3CCN(c4ccc([N+](=O)[O-])c(C(F)(F)F)c4)CC3)c(F)cc2c1=O, the Activity (DU-145 [4]) is reported as “Active”, the Activity (HCT-116) is reported as “Active” and the Activity (PC-3 [5]) is reported as “Active”. For the same molecule, the Activity (MDA-MB-231) was “Active”, the Activity [1] was “Active” and the MIC (Pseudomonas aeruginosa [2]) was 25 µg/mL. The Activity [3] was 0.6 µM.

In the case of CCn1cc(C(=O)O)c(=O)c2cc(F)c(N3CCN(CCNc4ccc([N+](=O)[O-])c(C(F)(F)F)c4)CC3)cc21, the Activity (PC-3 [6]) is reported as “inactive”, the Activity (DU-145 [7]) is reported as “inactive” and the Activity (Pseudomonas aeruginosa [11]) is reported as “inactive”. The Activity (DU-145 [9]) was “inactive”, the Activity [1] was “Active” and the Activity (PC-3 [10]) was “inactive”. For the same molecule, the MIC (Pseudomonas aeruginosa [2]) was 25 µg/mL and the Activity [3] was 0.2 µM.

With CCn1cc(C(=O)OC)c(=O)c2cc(F)c(N3CCN(CCCNc4ccc([N+](=O)[O-])c(C(F)(F)F)c4)CC3)cc21 the Activity [1] was “Active” and the MIC (Pseudomonas aeruginosa [2]) was 25 µg/mL.
